Blank lines part the entries; values can stand above or below the compound they belong to. Activity calls are given as the source filed them. The rule behind the calls is not given here.
Assays:
[1] = molecular target: T1, Amine oxidase [flavin-containing] B (Homo sapiens, UniProt P27338); experiment: biochemical; type: cell-based, BTI-TN-5B1-4
T1 sequence (P27338 whole entry): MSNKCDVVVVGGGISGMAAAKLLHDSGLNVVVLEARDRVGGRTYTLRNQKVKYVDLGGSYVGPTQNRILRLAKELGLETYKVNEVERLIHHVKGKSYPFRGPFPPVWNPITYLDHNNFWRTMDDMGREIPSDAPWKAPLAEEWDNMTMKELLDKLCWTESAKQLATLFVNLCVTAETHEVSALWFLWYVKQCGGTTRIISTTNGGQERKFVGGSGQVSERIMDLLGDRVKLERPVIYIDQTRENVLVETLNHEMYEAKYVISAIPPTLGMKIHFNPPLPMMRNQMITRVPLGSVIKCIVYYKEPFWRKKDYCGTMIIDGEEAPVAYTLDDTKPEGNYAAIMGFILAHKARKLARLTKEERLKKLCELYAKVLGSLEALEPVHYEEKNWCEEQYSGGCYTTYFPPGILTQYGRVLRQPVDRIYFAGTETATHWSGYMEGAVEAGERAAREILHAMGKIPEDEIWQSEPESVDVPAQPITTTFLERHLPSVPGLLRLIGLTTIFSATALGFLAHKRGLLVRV

[2] = molecular target: T2, Amine oxidase [flavin-containing] A (Homo sapiens, UniProt P21397); experiment: Inhibition of human microsomal MAO-A expressed in recombinant baculovirus infected insect BTI-TN-5B1-4 cells assessed as reduction in H2O2 production using p-tyramine as substrate after 15 mins by fluorescence assay
T2 sequence (P21397 whole entry): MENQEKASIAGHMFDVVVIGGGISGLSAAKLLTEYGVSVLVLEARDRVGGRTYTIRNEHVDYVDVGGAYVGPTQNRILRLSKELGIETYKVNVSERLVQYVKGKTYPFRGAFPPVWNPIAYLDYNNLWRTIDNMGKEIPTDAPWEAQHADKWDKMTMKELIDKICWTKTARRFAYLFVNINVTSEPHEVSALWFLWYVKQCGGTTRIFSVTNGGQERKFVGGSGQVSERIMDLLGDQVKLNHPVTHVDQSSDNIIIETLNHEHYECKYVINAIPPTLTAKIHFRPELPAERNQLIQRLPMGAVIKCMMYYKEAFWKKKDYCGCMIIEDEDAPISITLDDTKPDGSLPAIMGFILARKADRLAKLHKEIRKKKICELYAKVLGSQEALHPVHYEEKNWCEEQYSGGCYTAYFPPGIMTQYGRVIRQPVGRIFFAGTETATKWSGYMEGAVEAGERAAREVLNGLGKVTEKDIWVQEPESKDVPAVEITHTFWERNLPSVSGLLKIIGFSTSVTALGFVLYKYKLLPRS

[3] = molecular target: T2, Amine oxidase [flavin-containing] A; experiment: Inhibition of human microsomal MAO-A expressed in recombinant baculovirus infected insect BTI-TN-5B1-4 cells assessed as reduction in H2O2 production at 100 uM using p-tyramine as substrate after 15 mins by fluorescence assay
[4] = molecular target: T1, Amine oxidase [flavin-containing] B; experiment: Reversible inhibition of human microsomal MAO-B expressed in recombinant baculovirus infected insect BTI-TN-5B1-4 cells assessed as increase in residual enzyme activity at 40 nM after 60 mins; conditions: bti-tn-5b1-4, 1 h, 0.04 µM
[5] = molecular target: T2, Amine oxidase [flavin-containing] A; experiment: Inhibition of human microsomal MAO-A expressed in recombinant baculovirus infected insect BTI-TN-5B1-4 cells assessed as reduction in H2O2 production at 10 uM using p-tyramine as substrate after 15 mins by fluorescence assay
Homo sapiens = organism: Homo sapiens; experiment: Selectivity index, ratio of IC50 for human microsomal MAO-A expressed in recombinant baculovirus infected insect BTI-TN-5B1-4 cells to IC50 for human microsomal MAO-B expressed in recombinant baculovirus infected insect BTI-TN-5B1-4 cells
SH-SY5Y [6] = experiment: Cytotoxicity against human SH-SY5Y cells assessed as reduction in cell viability at 1 uM after 24 hrs by MTT assay; type: functional, cell-based
SH-SY5Y [7] = experiment: Cytotoxicity against human SH-SY5Y cells assessed as cell viability at 10 uM after 24 hrs by MTT assay (reference value: […] +/- 11.7 %); type: functional; conditions: read-out: Activity
SH-SY5Y [8] = experiment: Cytotoxicity against human SH-SY5Y cells assessed as reduction in cell viability at 1 to 10 uM after 24 hrs by neutral red uptake assay; type: functional, cell-based
Procedure, shortened: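 SH-SY5Y cells grown to confluence over 3 days and exposed 24 h to compound at 1 and 10 μM in serum-free medium, with a 0.1% DMSO vehicle control. Neutral red 50 μg/mL added for 2 h at 37 °C. Dye extracted with ethanol/water (1:1) containing 5% acetic acid and read at 540 nm. Uptake expressed as % of control.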

SH-SY5Y [9] = experiment: Cytotoxicity against human SH-SY5Y cells assessed as cell viability at 1 uM after 24 hrs by MTT assay (reference value: […] +/- 11.7 %); type: functional; conditions: read-out: Activity

- IC50 ([1]; bti-tn-5b1-4): Nd(Insoluble)
- IC50 [2]: Nd(Insoluble)
SMILES: O=C(Nc1cc(Cl)c(Cl)c(Cl)c1)c1coc2ccccc2c1=O

- INH [3]: Not Active
- inhibition (INH) [4]: Active
SMILES: C[C@H](NCc1ccc(OCc2cccc(F)c2)cc1)C(N)=O [SAFINAMIDE]

- INH [5]: Not Active
- IC50 ([1]; read-out: IC50): 1380 nM
SMILES: O=C(Nc1ccc(O)cc1)c1coc2ccccc2c1=O
- Ratio IC50 (Homo sapiens): > 7.2

- IC50 ([1]; bti-tn-5b1-4): Nd(Insoluble)
- IC50 [2]: Nd(Insoluble)
SMILES: O=C(Nc1ccc(S)cc1)c1coc2ccccc2c1=O

SMILES: Cc1ccc(NC(=O)c2coc3ccccc3c2=O)cc1C
- Activity (SH-SY5Y [6]): inactive
- viability at 10 µM (SH-SY5Y [7]): 74.5%
- Activity (SH-SY5Y [8]): inactive

SMILES: O=C(Nc1cccc(Cl)c1)c1coc2ccccc2c1=O
- viability at 10 µM (SH-SY5Y [7]): 43.7%
- viability at 1 µM (SH-SY5Y [9]): 64.3%
- Activity (SH-SY5Y [8]): inactive

- IC50 ([1]; bti-tn-5b1-4): Nd(Insoluble)
- IC50 [2]: Nd(Insoluble)
SMILES: O=C(Nc1ccc(Cl)c(Cl)c1)c1coc2ccccc2c1=O
